# An excerpt weighted towards active compounds, which were near 2.5% of everything screened.
# NR2E3 ag-1 = NR2E3 (human) agonism | Q9Y5X4 | GST-NR2E3/biotin-RetCOR TR-FRET, 1536-well | 320,000 compounds, 0.12% hits | inhibition of corepressor binding, % at 4.78 µM;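 active = percent inhibition above the cutoff of mean plus 3 SD of all tested compounds, set per screening campaign, cut at about 20% in these data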;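 also: 0% = DMSO wells and 100% = biotin wells as full block of FRET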
#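 Test system: GST-NR2E3 and biotin-RetCOR proteins | Quantity: 1.35 nM GST-tagged NR2E3 final | Medium: Tris pH 7.5 | Also added: 7 nM biotin-RetCOR | Dosing: Compound at 4.8 µM, single dose | Timing: 5 h at 4 °C | Detection: Time-resolved FRET | Read-out basis: Percent inhibition | Benchmarks: Biotin wells as high control, 0.6% DMSO wells as low control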
# NadD inh = inhibitors of Staphylococcus aureus NadD | purified NadD enzyme, colorimetric absorbance read-out | inhibition, % at 20 µM | 360,000 compounds, 0.78% hits | AID 602399; in the data active = inhibition above about 26%
# GalR3 antagonist = blocks the human galanin receptor 3 | 360,000 compounds, 0.44% hits | inhibition, % at 3 µM | HEK293 GalR3-CNG cAMP membrane potential fluorescence; galR3 body fused to GalR1 C-terminus;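 active = inhibition above the screen-wide average plus 3 SD, cut at about 13% in these data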;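 also: forskolin and galanin both at EC90 stimulate the cells; cAMP rise reported by CNG channel membrane potential dye signal; 0% = forskolin plus galanin with DMSO and 100% = forskolin alone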
# Target sequence (O60755 1-299 limits assumed): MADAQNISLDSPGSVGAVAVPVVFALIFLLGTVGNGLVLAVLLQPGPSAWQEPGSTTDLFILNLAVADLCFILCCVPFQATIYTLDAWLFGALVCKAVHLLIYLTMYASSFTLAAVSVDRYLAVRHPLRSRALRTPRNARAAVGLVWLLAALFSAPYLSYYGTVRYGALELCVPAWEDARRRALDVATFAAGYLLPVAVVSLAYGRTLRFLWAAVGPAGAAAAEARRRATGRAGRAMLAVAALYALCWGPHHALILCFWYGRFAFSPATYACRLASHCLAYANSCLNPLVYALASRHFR
# MsrA act = bovine methionine sulfoxide reductase A activation. AID 602163. 360,000 compounds, 0.3% hits. activation, % at 10.6 µM. purified bovine MsrA, absorbance read-out; in the data active = activation above about 7.5%;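 also: 0% = vehicle and 100% = reference activator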
# NR2E3 ag-2 = human photoreceptor-specific nuclear receptor agonism. CHO-S Gal4-NCOR/VP16-NR2E3 two-hybrid, luciferase. AID 602229. Q9Y5X4. inhibition of corepressor binding, % at 3.98 µM. 360,000 compounds, 0.35% hits;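 active = inhibition above the mean of all tested compounds plus 3 SD, cut at about 70% in these data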;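 also: 0% = DMSO with NR2E3 transfected cells and 100% = cells lacking NR2E3 construct; higher means lower luciferase signal from less NR2E3 corepressor binding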
# MsrA inhibitor = inhibitors of bovine MsrA; purified bovine MsrA, absorbance read-out; inhibition, % at 15.5 µM; 360,000 compounds, 0.75% hits; in the data active = inhibition above about 4.5%;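 also: 0% = vehicle wells with enzyme and 100% = reference inhibitor wells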
# NadD conf = NadD (S. aureus) inhibition, single concentration confirmation | shares compounds with NadD inh | purified S. aureus NadD, colorimetric enzyme assay | inhibition, % at 20 µM | 2,000 compounds, 13% hits | AID 624309; in the data active = inhibition mostly above about 42%, no sharp cut-off; inactive = mostly below about 42%
# * marks the source's active call; other numbers are inactive results; · = no result given; ! = a repeat was not active.
SMILES,NR2E3 ag-1,NadD inh,GalR3 antagonist,MsrA act,NR2E3 ag-2,MsrA inhibitor,NadD conf
CCn1c2ccccc2c2cc(NC(=O)COC(=O)c3ccc(NC(=O)CC#N)cc3)ccc21,-3,64*,0,-4,0,1,40
Cc1cc(-c2cc(N)n(-c3ccccc3)n2)c(C)n1C1CCCC1,7,32*,-7,-1,-5,1,12
O=C(COC(=O)c1cc(-c2ccco2)nc2ccccc12)NCc1ccccc1,-3,46*,0,-5,-22,0,19
Clc1ccc(C2=Nn3c(nnc3-c3n[nH]c4c3CCC4)SC2)cc1Cl,-1,30*,-1,4,29,0,40
Cc1ccc(C2CC(c3cccs3)=NN2C(=O)CSC2=NCCS2)cc1 (stereo not given),2,3,3,-6,-15,1,·
O=C(/C=C/c1cccc(Cl)c1)NCCc1ccccc1,2,-5,-2,-4,-72,-1,·
O=c1oc2ccccc2cc1-c1csc(Nc2nc3c(F)cccc3s2)n1,15,57*,0,-2,-24,-1,1
O=C(NCc1ccccc1)c1ccc(N2CCC3(CC2)CC(c2ccc(Cl)cc2)=NO3)c([N+](=O)[O-])c1,3,5,-3,-3,22,0,·
CC1(C)CC(=O)c2c(nc(SCC(=O)Nc3nsc(-c4ccccc4)n3)c(C#N)c2-c2ccccc2)C1,1,39*,-6,0,-12,1,-2
Cc1cccc(Nc2n[nH]c(=S)s2)c1C,-3,32*,-2,7,-56,-1,44
CC(=O)c1ccc(S(=O)(=O)N2CCN(CC#N)CC2)cc1,-1,-3,8,-4,-1,0,·
O=C(O)c1ccc(F)c(S(=O)(=O)Nc2ccccc2Cl)c1,-1,-5,-8,1,3,0,·
CC(=O)c1ccc(N2CCN(C(=O)CCCn3c(=S)[nH]c4cc5c(cc4c3=O)OCO5)CC2)cc1,-2,46*,-5,1,-15,1,15
Cc1cn(C(=O)CN2C(=O)c3ccccc3C2=O)c(C)n1,·,-1,-1,-3,2,-1,·
CC(C)c1cc(C(=O)NCc2cccnc2)no1,-2,2,·,-3,-22,·,·
Cc1ccc(-c2nnc(SCC(=O)N/N=C/c3c(C)nn(-c4ccccc4)c3C)n2-c2ccc(C)cc2)cc1,-1,30*,0,-3,4,0,15
O=C1CC(CSc2ccc(Cl)cc2)=NN1,3,-1,-4,-3,-23,0,·
COc1cccc2cc(-c3cc(=O)oc4ccc(OCC(C)=O)cc34)oc12,1,-1,-1,-4,-3,9.5*,·
C#CCn1c(=NC(=O)c2sc3ccccc3c2Cl)sc2cc(S(N)(=O)=O)ccc21,-41,39*,0,-5,-11,4,-7
COCCOC(=O)c1c(C)oc2ccc(NS(=O)(=O)c3cccs3)cc12,1,-6,2,-4,-1,0,·
Cc1nc2ccc(Br)cn2c1NC(C)(C)C,-1,-6,1,-7,-15,1,·
C[c-]1[c-](C)[c-](C)[c-](C)[c-]1C.[Fe].c1cc2nccc(N3CCCC3)[c-]2c1 (stereo not given),4,75*,-4,-2,-2,0,32*!
COc1cc(C(=O)NNC(=O)C2CCC2)cc(OC)c1OC,4,6,-4,-2,-1,0,·
CCOc1ccc(CCN2C(=O)C(=O)N([C@@H](Cc3ccccc3)CN3CCC[C@H]3CN3C(=O)C(=O)NC[C@@H]3CC(C)C)C[C@@H]2Cc2ccc(O)cc2)cc1,·,30*,-7,-1,6,2,31

# Assay outcomes from PubChem.
